Results reported in the EternaBench riboswitch data.

System: MS2 coat protein
Assay: apparent Kd, MS2 coat protein; higher = weaker binding; RNA-MaP array; FMN 200 µM where present
Procedure, shortened: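 Designs were transcribed by stalled E. coli RNA polymerase on Illumina sequencing-chip clusters. They were titrated with SNAP-549-labelled MS2 coat protein from 0.7 or 1.5 nM, doubling to 3 µM, in 100 mM Tris-HCl pH 7.5, 80 mM KCl, 4 mM MgCl2, BSA, DTT, yeast tRNA and Tween-20, without and then with constant ligand. The apparent Kd is the median of filtered per-cluster fits after normalisation of green signal to red-channel RNA signal and control-cluster median Fmax.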

[1] = designed as: ON switch for flavin mononucleotide, no ligand
[2] = ligand present: flavin mononucleotide, designed as: ON switch for flavin mononucleotide
[3] = designed as: OFF switch for flavin mononucleotide, no ligand
[4] = ligand present: flavin mononucleotide, designed as: OFF switch for flavin mononucleotide

Sequence	apparent Kd [1]	apparent Kd [2]	apparent Kd [3]	apparent Kd [4]
GCGUAAUAGGUGUAGCUAGUCGUGCAAGAAGGGUGGUGAACAUGAGGAUCACCCAUGUGGUCAAUACAGGAUAUUGCUAUACGC	572 nM	139 nM	–	–
CCAUCGAGUGUGAGGAUAUGCUGGUCCUUGGAUCAGCAGAAGGCACAUGAGGAUCACCCAUGUGGAUACGGUGG	–	–	31 nM	235 nM
GCCAUCGCAUGAGGAUAUGGUCUGCUUUGCAGACCAGAAGGCAUGUCAUAAGACAUGAGGAUCACCCAUGUAGUUAAGAUGGCA	800 nM	43.9 nM	–	–
CGGCACCGAGGAUAUACAUGAGGAUCACCCAUGUUUGUUGGGCCCUUAAGAUCUACGUGUAGAAGGUGGGUCGA	–	–	131 nM	167 nM
AGGAGGUCAGGAUAUGCUGCUCGUCACUUGCGUGAUGAGUAGCAGAAGGGACAUGAGGAUCACCCAUGUAAAAA	–	–	52.6 nM	88.7 nM
AGGAGUUUGUAGAAGGACGACUAUUAAGUUUUCGUAGGAUAUACUAUUUACAUGAGGAUCACCCAUGUUUAAAUGGAACAAUGU	–	–	7.85 nM	9.08 nM
CCCUCACAUGAGGAUCACCCAUGUCAGGAUAUUCAAAGCGCAAAUGCGCCAAAUGCAGGAAGAAGGGACGUGCC	–	–	15.1 nM	20.5 nM
CGUUAAUAUCGAGGAUAUGUCUAGACACAUGAGGAUCACCCAUGUAUGUGUAUAGAAGGCGAUAUUAACAGCAUGUUACAUGCA	43 nM	15.6 nM	–	–
AUACUAAAUGAAGGAUAUCUAAGCAUACACCUGAGAGAAGGUCAUUUUUACAUGAGGAUCACCCAUGUUGUGGUUAAUGGGUUA	–	–	290 nM	374 nM
AACAGCACAGGAUAUACAUGAGGAUCACCCAUGUGAGAAUUAAGUGGCGUACCACAAAGUAGAAGGGUGCUGGA	–	–	37.1 nM	286 nM
GUCGUGUGAGGAUAUGAUUGUACGGCAGACUAGCGUCUGCUUCAGAAGGCACAUGAGGAUCACCCAUGUUUGUC	–	–	18.6 nM	34.4 nM
CAAGGUGGAGGAUAUACAUGAGGAUCACCCAUGUAAGGACAAUAAAUAAGAUGAAGAAGUAGAAGGCCACUCAA	–	–	41.4 nM	46.3 nM
AACUUGUCAGGAUAUCUUACAUUUGCAUCAUAGUUACCAUUGGAGAAGGGACAUGAGGAUCACCCAUGUUUGGU	–	–	41.3 nM	39.3 nM
GCCAGGAUGUGAGGAUAUGCUGAGGAUACUUCAGCAGAAGGCACAUGAGGAUCACCCAUGUACACUUAUCAUAAAUACCCUGGC	–	–	13.4 nM	16.3 nM
UGCGUGGUCACAGGAUAUGCAGGAUGAACUUUAGCAGAAGGGUGAUCAAUCAGCUCAAAACCACAUGAGGAUCACCCAUGUCUA	31.9 nM	92.9 nM	–	–
UCCUGGCGAGGAUAUACAAUGUUUUUCGCGUUUUGUUUCGAACAUGAGGAUCACCCAUGUAGAAGGUGCUACUG	–	–	38.3 nM	41 nM
CUUUUGUGAGGAUAUCAGUAGUAAAAAAAUAAAAUUACUACUGAGAAGGUACAUGAGGAUCACCCAUGUUCCUC	–	–	14.2 nM	17.6 nM
UAAUAAUAAUAAUACCAGUUUACAUGAGGAUCACCCAUGUAUAAGGAUAUGCAGUGGAAUACACUGCAGAAGGUAUACAUCUGG	–	–	18.8 nM	35.9 nM
AAUCUAUUUAUGGGAUUACAAUAUGAGGAUAUCAUUCAUCUAUACAUGAGGAUCACCCAUGUUACUGAGAAGGCAUAUAUAAUA	14.1 nM	9.85 nM	–	–
CGAUGACAAAGUCAUCGAUUACGAACAUGAGGAUCACCCAUGUAGGAUAUGCUACUCAAAGAGUAGCAGAAGGACAUGUGUCUU	–	–	35.6 nM	155 nM
GGUGCGUAUGUGAGGAUAUGCUGGUCCUUGGAUCGGCAGAAGGCACAUGAGGAUCACCCAUGUGGUGUCGUUCC	–	–	120 nM	55.4 nM
AGCGUGUAAGGAUAUACGUCGGAUAGCGAAUACUGUCCCUAGUAGAAGGUACAUGAGGAUCACCCAUGUGUCCA	–	–	23.9 nM	51.8 nM
CCUUGACAUGAGGAUCACCCAUGUUAGGAUAUAACAUUAGACACUACAGUAUGUAGUGUUAGAAGGGAUAUGGG	–	–	22.8 nM	28.5 nM
